Experimental data reported in ChEMBL document CHEMBL2034927, “Design, synthesis, anti-HIV evaluation and molecular modeling of piperidine-linked amino-triazine derivatives as potent non-nucleoside reverse transcriptase inhibitors” (Bioorg Med Chem, 2012).

What was measured:
[1] = Selectivity index, ratio of CC50 for human MT4 cells to EC50 for HIV1 RES056 harboring reverse transcriptase K103N/Y181C RT mutant; assay type: toxicity, cell-based; conditions: read-out: Ratio CC50/EC50
[2] = test system: Human immunodeficiency virus 1; test: Fold resistance, ratio of EC50 for HIV1 RES056 harboring reverse transcriptase K103N/Y181C RT mutant to EC50 for wild type HIV1 3B; assay type: functional
Method in brief: (§1)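 MT-4 cells at 6 × 10⁵ cells/mL were infected with the double mutant HIV-1 RES056 (K103N+Y181C), with serial fivefold compound dilutions. After 5 days, viability was read by MTT at 540 and 690 nm, using the median OD of three wells. EC50 is 50% protection against virus-induced cytotoxicity, and CC50 is a 50% drop in OD540 of mock-infected cells. Fold resistance is the RES056 EC50 divided by the IIIB EC50.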

[3] = Cytotoxicity against human MT4 cells after 5 days by MTT assay; assay type: cell-based
Method in brief: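 MT-4 cells at 6 × 10⁵ cells/mL were mock-infected with culture medium and exposed to serial fivefold dilutions of compound. After 5 days, viability was measured by MTT reduction at 540 and 690 nm, using the median OD of three wells. CC50 is the concentration reducing OD540 of the mock-infected control by 50%.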

[4] = Selectivity index, ratio of CC50 for human MT4 cells to EC50 for wild type HIV1 3B; assay type: toxicity, cell-based; conditions: read-out: Ratio CC50/EC50
Method in brief: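 HIV-1 IIIB stock at 100–300 CCID50 was added to MT-4 cells at 6 × 10⁵ cells/mL, with serial fivefold compound dilutions and mock-infected wells run in parallel. Viability was read by MTT at 540 and 690 nm after 5 days, using the median OD of three wells. EC50 is 50% protection from HIV-induced cytotoxicity, and CC50 is a 50% reduction of mock-infected OD540. SI is CC50/EC50.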

[5] = test system: Human immunodeficiency virus 1; test: Antiviral activity against HIV1 RES056 harboring reverse transcriptase K103N/Y181C mutant infected in human MT4 cells assessed as inhibition of virus-induced cytopathic effect after 5 days by MTT assay; assay type: functional, organism-based; conditions: Human immunodeficiency virus 1, RES056, MT4, 120 h; method in brief: as §1
[6] = test system: Human immunodeficiency virus 1; test: Antiviral activity against HIV1 3B infected in human MT4 cells assessed as inhibition of virus-induced cytopathic effect after 5 days by MTT assay; assay type: functional, organism-based; conditions: Human immunodeficiency virus 1, 3B, MT4, 120 h
Method in brief: (§2)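 MT-4 cells spun 5 min at 1000 rpm, resuspended at 6 × 10⁵ cells/mL, then infected with HIV-1 IIIB or HIV-2 ROD at 100–300 CCID50. Test compounds were added as serial fivefold dilutions. After 5 days, viability was read by MTT reduction at 540 and 690 nm, using the median OD of three wells. EC50 is the concentration giving 50% protection against virus-induced cytotoxicity.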

[7] = test system: Human immunodeficiency virus 2; test: Antiviral activity against HIV2 ROD infected in human MT4 cells assessed as inhibition of virus-induced cytopathic effect after 5 days by MTT assay; assay type: functional, organism-based; conditions: Human immunodeficiency virus 2, ISOLATE ROD, MT4, 120 h; method in brief: as §2

| SMILES | selectivity ratio [1] | Ratio EC50 [2] | CC50 at 120 h [3] | selectivity ratio [4] | EC50 [5] | EC50 [6] | EC50 [7] |
| --- | --- | --- | --- | --- | --- | --- | --- |
| Cc1cc(C)c(Nc2nc(N)nc(NC3CCN(Cc4ccc(S(N)(=O)=O)cc4)CC3)n2)c(C)c1 | 32 | 105.7 | 19.9 µM | 3450 | 0.61 µM | 0.00575 µM | > 19.9 µM |
| CNc1nc(Nc2c(C)cc(C)cc2C)nc(NC2CCN(Cc3ccc(S(N)(=O)=O)cc3)CC2)n1 | 29 | 72.7 | 14.8 µM | 2120 | 0.51 µM | 0.00699 µM | > 14.8 µM |
| CCOC(=O)c1ccc(CN2CCC(Nc3nc(Nc4c(C)cc(C)cc4C)nc(OC)n3)CC2)cc1 | < 1 | >576.6 | 8.48 µM | 577 | > 8.48 µM | 0.0147 µM | > 8.48 µM |
| CNc1nc(Nc2c(C)cc(C)cc2C)nc(NC2CCN(Cc3ccc(S(C)(=O)=O)cc3)CC2)n1 | 3 | 549.8 | 9.64 µM | 1590 | 3.33 µM | 0.00606 µM | > 9.64 µM |
| Cc1cc(C)c(Nc2nc(N)nc(NC3CCN(Cc4ccc(C#N)cc4)CC3)n2)c(C)c1 | < 1 | >575.8 | 3.26 µM | 576 | > 3.26 µM | 0.00566 µM | > 3.26 µM |
| COc1nc(Nc2c(C)cc(C)cc2C)nc(NC2CCN(Cc3ccc(C(N)=O)cc3)CC2)n1 | 30 | 128.3 | 33.4 µM | 3870 | 1.11 µM | 0.00864 µM | > 33.4 µM |
| CC(C)Nc1cccnc1N1CCN(C(=O)c2cc3cc(NS(C)(=O)=O)ccc3[nH]2)CC1.CS(=O)(=O)O [DELAVIRDINE MESYLATE] | ≥ 1 | >1033.6 | > 36.2 µM | > 1030 | > 36.2 µM | 0.035 µM | – |
| Cc1cc(C)c(Nc2nc(N)nc(NC3CCN(Cc4ccc(S(C)(=O)=O)cc4)CC3)n2)c(C)c1 | 1 | 887.5 | 5.06 µM | 911 | 4.92 µM | 0.00555 µM | > 5.06 µM |
| O=C1Nc2ccc(Cl)cc2[C@@](C#CC2CC2)(C(F)(F)F)O1 [EFAVIRENZ] | > 12 | 83.6 | > 6.34 µM | > 964 | 0.55 µM | 0.00657 µM | – |
| CCOC(=O)c1ccc(CN2CCC(Nc3nc(N)nc(Nc4c(C)cc(C)cc4C)n3)CC2)cc1 | < 1 | >511.6 | 5.91 µM | 512 | > 5.91 µM | 0.0116 µM | > 5.91 µM |
| Cc1cc(C)c(Nc2nc(N)nc(NC3CCN(Cc4ccc([N+](=O)[O-])cc4)CC3)n2)c(C)c1 | < 1 | >439.1 | 3.46 µM | 439 | > 3.46 µM | 0.00787 µM | > 3.46 µM |
| CNc1nc(Nc2c(C)cc(C)cc2C)nc(NC2CCN(Cc3ccncc3)CC2)n1 | 47 | 76.4 | 25.8 µM | 3560 | 0.55 µM | 0.00725 µM | > 25.8 µM |
| Cc1ccnc2c1NC(=O)c1cccnc1N2C1CC1 [NEVIRAPINE] | ≥ 1 | >75 | > 15 µM | > 75 | > 15 µM | – | – |
| COc1nc(Nc2c(C)cc(C)cc2C)nc(NC2CCN(Cc3ccc(S(N)(=O)=O)cc3)CC2)n1 | 21 | 88.2 | 19.6 µM | 1850 | 0.94 µM | 0.0106 µM | > 19.6 µM |
| Cc1cc(C)c(Nc2nc(N)nc(NC3CCN(Cc4ccccc4)CC3)n2)c(C)c1 | 5 | 481.3 | 23.6 µM | 2300 | 4.93 µM | 0.0103 µM | > 23.6 µM |
| Cc1cc(C)c(Nc2nc(N)nc(NC3CCN(Cc4ccncc4)CC3)n2)c(C)c1 | 21 | 198.8 | 20.1 µM | 4110 | 0.97 µM | 0.0049 µM | > 20.1 µM |
| Cc1cc(C#N)cc(C)c1Oc1nc(Nc2ccc(C#N)cc2)nc(N)c1Br [ETRAVIRINE] | 817 | 15.5 | – | – | – | – | – |
| Cc1cc(C)c(Nc2nc(N)nc(NC3CCN(Cc4ccc(C(N)=O)cc4)CC3)n2)c(C)c1 | 22 | 162.8 | 74.4 µM | 3640 | 3.33 µM | 0.0204 µM | > 74.4 µM |
| CNc1nc(Nc2c(C)cc(C)cc2C)nc(NC2CCN(Cc3ccc(C(N)=O)cc3)CC2)n1 | 49 | 121.6 | 27.4 µM | 5940 | 0.56 µM | 0.00461 µM | > 27.4 µM |
| Nc1ccn([C@H]2CC[C@@H](CO)O2)c(=O)n1 [ZALCITABINE] | – | – | > 94.7 µM | > 68 | – | 1.39 µM | 1.67 µM |
| COc1nc(Nc2c(C)cc(C)cc2C)nc(NC2CCN(Cc3ccc(S(C)(=O)=O)cc3)CC2)n1 | ≤ 8 | >=133.3 | 13.5 µM | 1130 | ≥ 1.59 µM | 0.0119 µM | > 13.5 µM |
| CCOC(=O)c1ccc(CN2CCC(Nc3nc(NC)nc(Nc4c(C)cc(C)cc4C)n3)CC2)cc1 | < 1 | >297 | 4.95 µM | 297 | > 4.95 µM | 0.0167 µM | > 4.95 µM |
| COc1nc(Nc2c(C)cc(C)cc2C)nc(NC2CCN(Cc3ccncc3)CC2)n1 | 21 | 111.1 | 30.9 µM | 2320 | 1.48 µM | 0.0133 µM | > 30.9 µM |
| Cc1cn([C@H]2C[C@H](N=[N+]=[N-])[C@@H](CO)O2)c(=O)[nH]c1=O [ZIDOVUDINE] | ≥ 4400 | 1.9 | ≥ 49.8 µM | ≥ 8300 | 0.01 µM | – | 0.007 µM |
